Assay results as given in ChEMBL document CHEMBL3259675, “Novel N-substituted sophoridinol derivatives as anticancer agents” (Eur J Med Chem, 2014).

Key:
HCT-116 = assay: Antiproliferative activity against human HCT116 cells assessed as growth inhibition after 48 hrs by MTT assay; format: functional, cell-based; conditions: HCT-116, 48 h
How it was run: (§1)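 Cell lines from ATCC, grown in MEM-EBSS with 10% FBS and 1% penicillin-streptomycin at 37 °C, 5% CO2. Seeded at 4000 cells/well, left 24 h, then exposed to a concentration series for 48 h. Growth read by MTT. Percent inhibition was computed at each concentration and IC50 derived from it. Triplicate determinations, reported as mean SD.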

KB = assay: Antiproliferative activity against human KB cells assessed as growth inhibition after 48 hrs by MTT assay; format: functional, cell-based; how it was run: as §1
Mus musculus [1] = assay: Toxicity in mouse at 250 to 1000 mg/kg, ig; format: organism-based; parameters: dose 250-1000 mg/kg, route intragastric; conditions: in vivo, po
How it was run: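 Single-dose toxicity in mice: compound given intragastrically at 250, 500 or 1000 mg/kg, with deaths monitored.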

HepG2 [2] = assay: Cell cycle arrest in human HepG2 cells assessed as accumulation at G0/G1 phase at 5 ug/ml after 24 hrs by FACS flow cytometric analysis (reference value: 2 %); format: functional; conditions: HepG2, 24 h
How it was run: (§2)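 HepG2 cells exposed to 0, 2.5, 5 or 10 µg/ml for 24 h, then harvested. Fixed in 70% ethanol and held at −20 °C. Cell-cycle distribution determined by flow cytometry, with untreated cells as control.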

Mus musculus [3] = assay: Toxicity in mouse assessed as body weight at 250 to 1000 mg/kg, ig; format: organism-based; parameters: dose 250-1000 mg/kg, route intragastric; conditions: in vivo, po
HepG2 [4] = assay: Cell cycle arrest in human HepG2 cells assessed as accumulation at G0/G1 phase at 10 ug/ml after 24 hrs by FACS flow cytometric analysis (reference value: 2 %); format: functional; conditions: HepG2, 24 h; how it was run: as §2
MCF7 = assay: Antiproliferative activity against human MCF7 cells assessed as growth inhibition after 48 hrs by MTT assay; format: functional, cell-based; conditions: MCF7, 48 h; how it was run: as §1
HepG2 [5] = assay: Antiproliferative activity against human HepG2 cells assessed as growth inhibition at 10 ug/ml after 48 hrs by MTT assay; format: functional; conditions: HepG2, 48 h; how it was run: as §1
HepG2 [6] = assay: Cell cycle arrest in human HepG2 cells assessed as accumulation at G0/G1 phase at 2.5 ug/ml after 24 hrs by FACS flow cytometric analysis (reference value: 2 %); format: functional; conditions: HepG2, 24 h; how it was run: as §2
HepG2 [7] = assay: Antiproliferative activity against human HepG2 cells assessed as growth inhibition after 48 hrs by MTT assay; format: functional, cell-based; conditions: HepG2, 48 h; how it was run: as §1
NCI-H1299 = assay: Antiproliferative activity against human NCI-H1299 cells assessed as growth inhibition after 48 hrs by MTT assay; format: functional, cell-based; conditions: NCI-H1299, 48 h; how it was run: as §1
[8] = Antiproliferative activity against human U87 cells assessed as growth inhibition after 48 hrs by MTT assay; format: functional, cell-based, U-87MG ATCC; conditions: U-87 MG; how it was run: as §1

- IC50 (HCT-116): 4.59 µM
- IC50 (KB): 6.11 µM
- IC50 (MCF7): 20 µM
- IC50 (HepG2 [7]): 4.05 µM
- IC50 (NCI-H1299): 4.06 µM
Compound: COC(=O)CCC[C@@H]1[C@H]2CCCN3CCC[C@H](CN1Cc1ccc(Cl)cc1)[C@@H]23
- Activity (Mus musculus [1]): Non-toxic
- inhibition at 5 µg/mL (HepG2 [2]): 11.8%
- Activity (Mus musculus [3]): Non-toxic
- inhibition at 10 µg/mL (HepG2 [4]): 8.5%
- inhibition at 10 µg/mL (HepG2 [5]): 97.6%
- inhibition at 2.5 µg/mL (HepG2 [6]): 6.3%
- IC50 [8]: 12.6 µM
